Test results reported in ChEMBL document CHEMBL4390662, “Design, synthesis and biological evaluation of novel α-acyloxy carboxamides via Passerini reaction as caspase 3/7 activators” (Eur J Med Chem, 2019).
≈ marks a conversion by molar mass, not a printed value. Calls of active or inactive are those of the source. The rule behind the calls is not given here.

Key:
WI-38 = test: Cytotoxicity against human WI38 cells assessed as cell growth inhibition incubated for 72 hrs by MTT assay; assay type: cell-based; conditions: for IC50: Homo sapiens, WI-38, 72 h; for EC100: human, wi-38, 72 h
Outline: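 Wi-38 fibroblasts grown in DMEM with 10% FBS and seeded at 5×10^3 per well. Attachment 24 h, then serial concentrations for 72 h at 37°C, 5% CO2. MTT stock (5 mg/mL) added for 3 h at 37°C, DMSO solubilization, absorbance at 570 nm. IC50 estimated.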

MCF7 [1] = test: Cytotoxicity against human MCF7 cells assessed as cell growth inhibition incubated for 72 hrs by MTT assay; assay type: functional, cell-based; conditions: MCF7, 72 h
Outline: (§1)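 Cells grown in RPMI-1640 with 10% FBS and seeded at 5×10^3 per well. After 24 h, serial concentrations given for 72 h at 37°C, 5% CO2. Then 5 mg/mL MTT stock added for 3 h, formazan dissolved in DMSO, A570 read. IC50 calculated from the curves.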

NFS-60 = test: Cytotoxicity against mouse NFS60 cells assessed as cell growth inhibition incubated for 72 hrs by MTT assay; assay type: functional, cell-based; conditions: NFS-60, 72 h; outline: as §1
HepG2 = test: Cytotoxicity against human HepG2 cells assessed as cell growth inhibition incubated for 72 hrs by MTT assay; assay type: functional, cell-based; conditions: HepG2, 72 h; outline: as §1
MCF7 [2] = test: Potency index, ratio of doxorubicin IC50 to test compound IC50 against human MCF7 cells; assay type: functional
[3] = Selectivity index, ratio of IC50 for human WI38 cells to IC50 for human MCF7 cells; assay type: toxicity; conditions: WI38 cells versus MCF7 cells, read-out: Ratio IC50
Outline: (§2)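 SI calculated as IC50 on normal Wi-38 fibroblasts divided by IC50 on the cancer cell line. Both came from 72 h MTT assays.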

[4] = Selectivity index, ratio of IC50 for human WI38 cells to IC50 for mouse NFS60 cells; outline: as §2
[5] = Selectivity index, ratio of IC50 for human WI38 cells to IC50 for human HepG2 cells; assay type: toxicity; conditions: WI38 cells versus HepG2 cells, read-out: Ratio IC50; outline: as §2
Staphylococcus aureus [6] = test: Antimicrobial activity against Staphylococcus aureus ATCC 25923 incubated for 24 hrs by agar well diffusion assay; assay type: functional
Outline: (§3)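 Nutrient agar spread with 100 µL inoculum: bacteria at 1×10^8 CFU/mL, fungi at 1×10^6 CFU/mL. 10 mm wells loaded with 100 µL of compound in DMSO (final 1 mg/mL). Bacteria incubated 24 h at 37 °C, fungi 48 h at 28 °C. Inhibition zones measured in mm. Ciprofloxacin and fluconazole standards at 1 mg/mL, DMSO negative control.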

Enterococcus faecalis = test: Antimicrobial activity against Enterococcus faecalis ATCC 29212 incubated for 24 hrs by agar well diffusion assay; assay type: functional; outline: as §3
Pseudomonas aeruginosa = test: Antimicrobial activity against Pseudomonas aeruginosa ATCC 27853 incubated for 24 hrs by agar well diffusion assay; assay type: functional; outline: as §3
Escherichia coli [7] = test: Antimicrobial activity against Escherichia coli ATCC 25922 incubated for 24 hrs by agar well diffusion assay; assay type: functional; outline: as §3
Candida albicans [8] = test: Antimicrobial activity against Candida albicans ATCC 90028 incubated for 48 hrs by agar well diffusion assay; assay type: functional; outline: as §3
Staphylococcus aureus [9] = test: Antimicrobial activity against Staphylococcus aureus ATCC 25923 incubated for 24 hrs by microdilution assay; assay type: functional
Outline: (§4)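 Two-fold serial dilutions of test solutions made in Mueller Hinton broth and inoculated. Incubated at 37°C for 24 h. MIC taken as the lowest concentration with no growth. Ciprofloxacin is the antibacterial reference, fluconazole the antifungal one, and DMSO the blank.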

Escherichia coli [10] = test: Antimicrobial activity against Escherichia coli ATCC 25922 incubated for 24 hrs by microdilution assay; assay type: functional; outline: as §4
Candida albicans [11] = test: Antimicrobial activity against Candida albicans ATCC 90028 incubated for 24 hrs by microdilution assay; assay type: functional; outline: as §4

Row | Structure (SMILES) | IC50 (WI-38) | EC100 (WI-38) | IC50 (MCF7 [1]) | IC50 (NFS-60) | IC50 (HepG2) | Ratio IC50 (MCF7 [2]) | selectivity ratio [3] | Ratio IC50 [4] | selectivity ratio [5] | diameter of the inhibition zone (DIZ) (Staphylococcus aureus [6]) | diameter of the inhibition zone (DIZ) (Enterococcus faecalis) | diameter of the inhibition zone (DIZ) (Pseudomonas aeruginosa) | diameter of the inhibition zone (DIZ) (Escherichia coli [7]) | diameter of the inhibition zone (DIZ) (Candida albicans [8]) | MIC (Staphylococcus aureus [9]) | MIC (Escherichia coli [10]; ATCC 25922, 24 h) | MIC (Candida albicans [11]) | MIC (Escherichia coli [10]) | MIC (Candida albicans [11]; ATCC 90028, 24 h)
1 | Cc1ccc(C(=O)OC2(C(=O)Nc3ccc([N+](=O)[O-])cc3)CCCCC2)cc1 | 32 nM | 0.0064 µM | 9.8 nM | 45.4 nM | 61.2 nM | 2 - 4 | 3.27 | 0.704 | 0.522 | inactive | inactive | inactive | inactive | inactive | – | – | – | – | –
2 | COc1ccc(C(=O)OC2(C(=O)Nc3ccc([N+](=O)[O-])cc3)CCCCC2)cc1 | 40 nM | 0.0178 µM | 41.2 nM | 38.8 nM | 57.1 nM | – | 0.97 | 1.031 | 0.7 | inactive | inactive | 12 mm | 12 mm | inactive | inactive | 2570 µM (≈ 1020 µg/mL) | inactive | – | –
3 | O=C(Nc1ccc([N+](=O)[O-])cc1)C1(O)CCCCC1 | 1220 nM | 0.53 µM | 664 nM | 716 nM | 648 nM | – | 1.84 | 1.705 | 1.88 | inactive | inactive | inactive | 12 mm | 15 mm | inactive | – | – | inactive | 1040 µM (≈ 275 µg/mL)
